# The campaign covered roughly 190,000 compounds. About 1,800 (0.95%) were called active.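 Rule for the calls: active = activation above the screen-wide mean of compound activation plus 3 SD (cut at about 130% in these data); inactive = the rest.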 What follows is part of a selection rich in actives, with near analogues and random picks from the rest.
# Assay: IL-6 driven STAT3 reporter potentiators, primary screen, U3A cells, luciferase, luminescence, MLSCN library (AID 871);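 note: 0% = background luminescence of wells with medium and substrate only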
# Settings: IL-6 STAT3-luciferase reporter, at 5.6 µM, stronger effect = higher value, 100% = signal with IL-6 EC80 alone
# Procedure, shortened: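 System – human U3A cells carrying STAT3-luciferase construct · Probe or stimulus – Interleukin-6, 33 ng/mL · Schedule – compound 1 h, then IL-6 6 h at 37 °C · Signal – luminescence from STAT3-driven luciferase reporter · Evaluation – percent of IL-6-only median luminescence · Benchmarks – IL-6-only high control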
row,Structure (SMILES),activation (% of control)
1,C#CCSc1nnc(-c2sc3ccccc3c2Cl)o1,125% (inactive)
2,CC1=NNC(=O)C1CCC(=O)N/N=C\c1ccc(Cl)c(Cl)c1 (stereo unspecified),108% (inactive)
3,C=CCn1c(-c2ccccc2OCC)n[nH]c1=S,158% (active)
4,CC(C)NC(=O)C(=O)NCCCOC(C)C,101% (inactive)
5,COc1ccc([N+](=O)[O-])cc1C1NN=C(c2cccc3ccccc23)S1 (stereo unspecified),139% (active)
6,c1ccc(-c2cn3c(n2)CCc2ccc4cccnc4c2-3)cc1,157% (active)
7,Oc1ccc(Br)cc1C=Nc1ccc2[nH]ncc2c1,102% (inactive)
8,Cc1cc2oc(C(=O)Nc3c(C)n(C)n(-c4ccccc4)c3=O)c(C)c2cc1Cl,96.5% (inactive)
9,Cc1scc(C(=O)NNC(=S)NCC(C)C)c1C,97.6% (inactive)
10,COc1ccccc1C(=O)NNC(=O)c1ccc(NC(=O)c2ccccc2)cc1,134% (active)
11,C/C(=N\NC(=O)CNc1cccc2ccccc12)c1ccc(Br)s1,137% (active)
12,CCOC(=O)CC(=O)CSc1nc(-c2ccccc2)cc(-c2ccc(Cl)cc2)c1C#N,98.1% (inactive)
13,COc1ccc(Cl)cc1NC(=O)c1oc(C)nc1C,162% (active)
14,O=C(Nc1ccncc1)c1cc(-c2ccccn2)nc2ccc(Br)cc12,111% (inactive)
15,COc1cccc(NC(=O)C(Sc2nnnn2C)c2ccccc2)c1 (stereo unspecified),88.9% (inactive)
16,COc1nc(N=C(N)N)nc2c(C)cccc12,172% (active)
17,COc1ccc(C2c3[nH]c4ccccc4c3CCN2CCCn2cccn2)cc1C (stereo unspecified),148% (active)
18,Cc1ccc(NC(=O)c2sc3nc(N)c(C#N)cc3c2N)cc1,100% (inactive)
19,Cc1cc(C)c(C#N)c(SCC(=O)Nc2ccccc2)n1,85.2% (inactive)
20,COC(=O)C(C)N=Cc1ccccc1 (stereo unspecified),102% (inactive)
21,CCN1CCN(c2ccc(NC(=O)c3cnccn3)cc2)CC1,100% (inactive)
22,CN1C(=O)/C(=C\c2cc(Br)cs2)c2ccccc21,178% (active)
23,Cn1c(-c2ccc(F)cc2)cnc1SCC(=O)NCc1ccco1,101% (inactive)
24,COC(=O)c1[nH]c2cccc(C)c2c1NC(=O)CN1CCCc2ccccc21,140% (active)

row,Structure (SMILES),activation (% of control)
1,COc1cc2c(cc1OC)CN(C(=O)c1ccc(S(=O)(=O)N3CCCCCC3)cc1)CC2,92.7% (inactive)
2,Cc1ccc(-c2cc(C(=O)Nc3nn[nH]n3)c3ccccc3n2)c(C)c1,140% (active)
3,CC(=O)Nc1ccc(NC(=O)COc2ccccc2C(=O)Nc2cccc(Cl)c2Cl)cc1,136% (active)
4,O=C(CN1C(=O)CC(c2ccccc2)S(=O)(=O)c2ccccc21)NC1CCCC1 (stereo unspecified),101% (inactive)
5,Cc1ccc(-n2c(SCC(=O)Nc3ncc(Cl)cc3Cl)nc3ccccc32)cc1,98% (inactive)
6,CCNC(=O)COC(=O)CCNC(=O)c1cccc(C)c1,102% (inactive)
7,CC(=O)Nc1ccc(NC(=O)COc2ncnc3ccccc23)cc1,95.9% (inactive)
8,O=C(Nc1ccccc1)Nc1nc2ccccc2s1,100% (inactive)
9,COc1ccccc1-c1nnc(NC(=O)c2ccc3ncsc3c2)o1,146% (active)
10,COc1cccc2sc(NNC(=O)c3nc4ccccc4s3)nc12,120% (inactive)
11,CC1(C)CC(=O)CC2(C1)NCC(c1ccccc1Cl)c1c2[nH]c2ccccc12 (stereo unspecified),105% (inactive)
12,N#CCSc1nn(-c2ccc(F)cc2)c(=S)s1,103% (inactive)
13,O=C(CCC(=O)NNc1nc2ccccc2c2nc(-c3ccccc3)nn12)NCCCN1CCCC1=O,112% (inactive)
14,COc1ccc(-c2c3c(=O)n(C)c(=O)n(C)c3cn2NC(C)=O)cc1,109% (inactive)
15,COCCn1c(C)cc(C2=NNC(=Nc3ccc(F)cc3)SC2)c1C,133% (active)
16,CN1C(=O)/C(=N/OC(=O)c2ccccc2Br)c2ccccc21,100% (inactive)
17,CCC(C)C(=O)Nc1cc([N+](=O)[O-])ccc1Cl (stereo unspecified),103% (inactive)
18,CCCCOc1ccc(NC(=O)[C@@H]2CCCN2C(=O)C2CCN(S(=O)(=O)c3ccc(C)cc3)CC2)cc1,102% (inactive)
19,CC(=O)Nc1ccc(Nc2nc3c(S(=O)(=O)c4ccc(C)c(C)c4)nnn3c3ccccc23)cc1,95.2% (inactive)
20,Cc1nnc(SCc2cccc(Cl)c2)n(N)c1=O,88.9% (inactive)
21,Cn1cccc1-c1nc2ccccc2n1C,89.2% (inactive)
22,COc1ccccc1-c1nnc(SCC(=O)N2CC(C)CC(C)C2)o1 (stereo unspecified),138% (active)
23,CCN(CC)CCn1c(/N=C/c2cc(Br)ccc2O)nc2ccccc21,133% (active)
24,CC(=O)n1c(C=Nc2ccccc2)c(O)c2ccccc21,134% (active)

row,Structure (SMILES),activation (% of control)
1,COc1cc(NC(=S)NCc2ccco2)c(OC)cc1Cl,95.6% (inactive)
2,CCN1CCC(=NNC(=O)c2ccc(C)c([N+](=O)[O-])c2)CC1,107% (inactive)
3,Cc1nc(C)c(C(=O)Nc2cccc(C)c2C)o1,105% (inactive)
4,CCn1c(SCC(=O)N/N=C/C=C/c2ccccc2[N+](=O)[O-])nnc1-c1ccccc1,138% (active)
5,Cn1nc(-c2ccc(Cl)cc2)c2cc(C(=O)NCc3ccco3)sc21,158% (active)
6,O=C(COC(=O)c1ccncc1)c1ccccc1,97.1% (inactive)
7,CCCn1c(C)cc(/C=C(\C#N)C(=O)OCC(=O)Nc2cc(OC)c(OC)c(OC)c2)c1C,103% (inactive)
8,O=C(CSc1nnc(-c2c[nH]c3ccccc23)o1)c1ccccc1,106% (inactive)
9,O=[N+]([O-])c1cccc(Nc2c3ccccc3nc3ccccc23)c1,109% (inactive)
10,CCOP(=O)(OCC)C(Nc1ccc([N+](=O)[O-])cc1)c1ccc(Cl)cc1 (stereo unspecified),109% (inactive)
11,COc1ccc(CC(=O)Nc2ccccc2NC(=O)c2ccco2)cc1OC,100% (inactive)
12,O=c1[nH]c(CSc2ncc(-c3ccc(F)cc3)n2Cc2ccco2)nc2ccccc12,152% (active)
13,CC(C)(C)N(Cc1ccccc1)C(=O)COC(=O)CCc1c[nH]c2ccccc12,87.1% (inactive)
14,COc1ccc(/C=C(/CC(=O)Nc2ccc(C)cc2)c2nc3ccccc3s2)cc1,103% (inactive)
15,Cc1cccc2c(=O)n3c(nc12)CCCCC3,102% (inactive)
16,C=CCn1c(C)cc(C2=NNC(=NCC)SC2)c1C,8.94% (inactive)
17,Cc1cccc(/C=N/NC(=O)CNc2cccc3ccccc23)n1,114% (inactive)
18,COc1ccccc1N1CCN(C(=O)c2ccc(Cl)c(S(=O)(=O)N3CCCC3)c2)CC1,97% (inactive)
19,COc1cccc(NC(=O)c2ccc3c(SCC(=O)O)c4c(nc3c2)CCCC4)c1,106% (inactive)
20,Cc1cc(/C=N/NC(=O)c2cccnc2)c(C)n1CC(C)C,118% (inactive)
21,Cc1c(N=Nc2ccc(N(C)C)cc2)c(=O)n(-c2ccccc2)n1C,115% (inactive)
22,COc1cccc(-c2nn(C)c3sc(C(=O)N4CCN(c5ccccc5)CC4)cc23)c1,103% (inactive)
23,COc1cccc(-n2cc3c(c2-c2ccccc2)c(=O)n(C)c(=O)n3C)c1,110% (inactive)
24,OC(COc1ccc2ccccc2c1)Cn1cncn1 (stereo unspecified),97.5% (inactive)

row,Structure (SMILES),activation (% of control)
1,O=C(O)c1ccccc1-c1ccccc1C(=O)Nc1nccs1,101% (inactive)
2,Cc1cc2oc(=O)cc(CN3CCN(S(=O)(=O)c4cccs4)CC3)c2cc1C(C)C,98.7% (inactive)
3,CCOc1ccc2c(=O)c(-c3ccc4c(c3)OCCCO4)c(C)oc2c1,98.4% (inactive)
4,Cc1c(C(=O)CN2CCOCC2)[nH]c2ccccc12,121% (inactive)
5,O=C(CNS(=O)(=O)c1ccccc1)NCC(=O)OCc1ccccc1F,108% (inactive)
6,O=C(N/N=C1\CCSC1)c1cc(Cl)ccc1O,100% (inactive)
7,CC(C)C(=O)Nc1cccc(NC(=O)c2ccc([N+](=O)[O-])cc2Cl)c1,106% (inactive)
8,O=C(c1ccc(-c2ccccc2)cc1)C1CCCN(C(=O)c2cncs2)C1 (stereo unspecified),98.2% (inactive)
9,COc1ccc(C2C(C(C)=O)=C(O)C(=O)N2CCc2c[nH]c3ccccc23)cc1 (stereo unspecified),108% (inactive)
10,CCOc1cc(N2CCOCC2)c(OCC)cc1NC(=O)c1cc(C)nc2ccccc12,93.6% (inactive)
11,Cn1nnnc1NCc1ccc(Cl)c(Cl)c1,101% (inactive)
12,Oc1oc(-c2ccccc2Br)nc1/C=N/c1ccccn1,107% (inactive)
13,O=C(NC1CCCCC1)N1CCc2[nH]c3ccccc3c2C1,96% (inactive)
14,CCC(C)NC(=O)CN(C1CCCCC1)S(C)(=O)=O (stereo unspecified),105% (inactive)
15,CCCCn1c(=O)c(CCC(=O)OCC(=O)Nc2ccc(C)c(Cl)c2)nc2ccccc21,100% (inactive)
16,CC(C)COP(=O)(c1ccc(N(C)C)cc1)C(Nc1ccccc1)c1cccnc1 (stereo unspecified),106% (inactive)
17,CCOC(=O)N1CCN(C(=O)c2cc3c(-c4ccc(Cl)cc4)nn(C)c3s2)CC1,107% (inactive)
18,CCn1c(NC(=O)c2nn(C)cc2Br)nc2ccccc21,96.8% (inactive)
19,COc1ccc(C2C(C(C)=O)=C(O)C(=O)N2Cc2cccnc2)cc1 (stereo unspecified),100% (inactive)
20,O=S1(=O)CC/C(=N\Nc2ccc(F)cc2)c2ccsc21,80.3% (inactive)
21,C/C(=C\c1ccco1)CN1CCC(N2CCC(C(=O)N3CCOCC3)CC2)CC1,110% (inactive)
22,CCCCCC1CCC(c2nnc(SCC(C)=O)o2)CC1 (stereo unspecified),101% (inactive)
23,O=C(NNC1=C(C(=O)C(F)(F)F)CCC1)c1ccncc1,95.6% (inactive)
24,COC(=O)c1ccc(NC(=S)NN2CCOCC2)cc1,109% (inactive)

# From PubChem BioAssay AID871 (The Scripps Research Institute Molecular Screening Center, 2007)
